≈ marks a conversion by molar mass, not a printed value.
Legend:
Plasmodium falciparum = experiment: Antiplasmodial activity after 48 hrs against chloroquine-resistant Plasmodium falciparum W2 in human erythrocytes by [3H]hypoxanthine uptake; assay type: functional, organism-based
How it was run: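 Chloroquine-resistant W2 P. falciparum grown in RPMI 1640 with 6% human erythrocytes and 10% human serum, under 5% CO2, 5% O2, 90% N2 at 37°C. Sensitivity tested by semi-automated micro-dilution. [3H]hypoxanthine incorporation measured across compound concentrations, and IC50 derived from it.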

[1] = Toxicity in Plasmodium berghei infected ICR mice (Mus musculus) dosed intraperitoneally once daily for 4 days by Thompson test; assay type: organism-based; details: in vivo, ip
[2] = Therapeutic index, ratio of MTD for Plasmodium berghei infected ICR mice (Mus musculus) to MCD for Plasmodium berghei; details: read-out: TI
Plasmodium berghei = experiment: Antimalarial activity against Plasmodium berghei infected ICR mice (Mus musculus) daily oral or subcutaneous dose for 8 days by Thompson test; details: for ED50: Plasmodium berghei, po or sc, 192 h

| SMILES | IC50 (Plasmodium falciparum) [ng/mL] | MTD at 96 h [1] [mg/kg] | selectivity ratio [2] | MCD (Plasmodium berghei) [mg/kg] | ED50 (Plasmodium berghei) [mg/kg] |
| --- | --- | --- | --- | --- | --- |
| O=C(C[C@H]1NCC[C@@H]1O)Cn1cnc2ccccc2c1=O | 0.56 (≈ 1.95 nM) | 144 | 17 | 8.4 | 1.6 |
| O=C(C[C@H]1NCC[C@@H]1O)Cn1cnc2cccnc2c1=O | 0.12 (≈ 0.416 nM) | 345 | 111 | 3.1 | 0.44 |
| O=C(C[C@H]1NCC[C@@H]1O)Cn1cnc2ccc(F)cc2c1=O | 0.26 (≈ 0.852 nM) | 425 | 63 | 6.8 | 1.1 |
| O=C(C[C@H]1NCC[C@@H]1O)Cn1cnc2cccc(C(F)(F)F)c2c1=O | 0.23 (≈ 0.647 nM) | 335 | 71 | 4.7 | 0.74 |
| O=C(C[C@H]1NCC[C@@H]1OCc1ccccc1)Cn1cnc2cccnc2c1=O | 0.14 (≈ 0.37 nM) | 102 | 132 | 0.77 | 0.14 |
| O=C(C[C@H]1NCC[C@@H]1O)Cn1cnc2cnccc2c1=O | 0.31 (≈ 1.08 nM) | 338 | 51 | 6.6 | 1.2 |
| O=C(C[C@H]1NCC[C@@H]1O)Cn1cnc2ccc(F)c(F)c2c1=O | 0.4 (≈ 1.24 nM) | 379 | 43 | 8.9 | 1.7 |
| O=C(C[C@H]1NCC[C@@H]1O)Cn1cnc2ccncc2c1=O | 0.14 (≈ 0.486 nM) | 310 | 107 | 2.9 | 0.49 |
| O=C(C[C@H]1NCC[C@@H]1O)Cn1cnc2ncccc2c1=O | 0.34 (≈ 1.18 nM) | 439 | 74 | 5.9 | 1.3 |
| O=C(C[C@H]1NCC[C@@H]1O)Cn1cnc2cccc(F)c2c1=O | 0.29 (≈ 0.95 nM) | 399 | 56 | 7.1 | 1 |
| CC(C)(C)c1cccc2ncn(CC(=O)C[C@H]3NCC[C@@H]3O)c(=O)c12 | 2.9 (≈ 8.44 nM) | 429 | 11 | 39 | 8.7 |
| O=C(C[C@H]1NCC[C@@H]1O)Cn1cnc2ccc(C(F)(F)F)cc2c1=O | 0.28 (≈ 0.788 nM) | 440 | 56 | 7.9 | 1.5 |
| COc1cccc2c(=O)n(CC(=O)C[C@H]3NCC[C@@H]3O)cnc12 | 0.57 (≈ 1.8 nM) | 51 | 10 | 4.9 | 1.5 |
| COc1ccc2c(=O)n(CC(=O)C[C@H]3NCC[C@@H]3O)cnc2c1 | 0.62 (≈ 1.95 nM) | 55 | 10 | 5.6 | 1.7 |
| CC(C)(C)c1ccc2ncn(CC(=O)C[C@H]3NCC[C@@H]3O)c(=O)c2c1 | 3.4 (≈ 9.9 nM) | 504 | 12 | 42 | 10 |
| O=C(C[C@H]1NCC[C@@H]1OCc1ccccc1)Cn1cnc2cccc(C(F)(F)F)c2c1=O | 0.19 (≈ 0.427 nM) | 88 | 128 | 0.69 | 0.12 |
| CCN(CC)CCCC(C)Nc1ccnc2cc(Cl)ccc12 (stereo not drawn) [CHLOROQUINE] |  | 240 |  | 40 | 4.5 |
| O=C(C[C@@H]1NCCC[C@H]1O)Cn1cnc2ccccc2c1=O [FEBRIFUGINE] | 0.76 (≈ 2.52 nM) | 35 | 3 | 12 | 2.3 |

From ChEMBL document CHEMBL1152949, “Synthesis and biological evaluation of febrifugine analogues as potential antimalarial agents” (Bioorg Med Chem, 2009)
